ChEMBL document CHEMBL1137223, “Antileishmanial pyrazolopyridine derivatives: synthesis and structure-activity relationship analysis” (J Med Chem, 2004)
“And” between values parts separate entries of the source, which are not always exact repeats. Equal entries are not always repeated.

Legend:
Leishmania amazonensis = assay: Tested for growth inhibitory activity against Leishmania amazonensis promastigotes; type: functional, organism-based
Summary of the method: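 L. amazonensis promastigotes (MHOM/BR/77/LTB0016), grown at 25 °C in LIT medium with 10% heat-inactivated FCS, harvested late log phase, adjusted to 4×10^6/mL. Drugs in DMSO (≤1.6% v/v) at 160 to 5 μg/mL; 24 h incubation; parasites counted in Neubauer chamber; inhibition versus DMSO and untreated controls; IC50 by linear regression of inhibition against log concentration.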

[1] = pKa was determined; type: physicochemical
[2] = Partition coefficient (logP); type: physicochemical; conditions: octanol/water
Summary of the method: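 Shake-flask octanol/aqueous buffer pH 7.4 partition; compound stock 4 × 10^-3 M in 1,4-dioxane; phases shaken 1 h at 25.0 ± 0.1 °C, centrifuged 15 min; both layers read by UV at λmax 320–354 nm; three replicates. P taken as quotient of buffer and octanol concentrations. Some values instead calculated from unsubstituted parent log P plus hydrophobic fragmental constants (log PX = log PH + πX).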

| SMILES | IC50 (Leishmania amazonensis) | pKa [1] | logP [2] |
| --- | --- | --- | --- |
| CCN(CC)Cc1cc(Nc2ccnc3cc(Cl)ccc23)ccc1O.Cl | 0.34 µg/mL and 950 nM | – | – |
| CCOC(=O)c1cnc2c(c(C)nn2C)c1Nc1cccc([N+](=O)[O-])c1 | 6.11 µg/mL and 17.2 µM | 8.38 | 0.68 |
| CCOC(=O)c1cnc2c(c(C)nn2C)c1Nc1ccccc1 | 30.7 µg/mL and 98.9 µM | 8.23 | 0.96 |
| CCOC(=O)c1cnc2c(c(C)nn2C)c1Nc1ccc(Cl)cc1 | 1.34 µg/mL and 3.89 µM | 7.98 | 1.32 |
| CCOC(=O)c1cnc2c(c(C)nn2C)c1Nc1ccc(F)cc1 | 12.8 µg/mL and 39 µM | 8.14 | 0.7 |
| CCOC(=O)c1cnc2c(c(C)nn2C)c1Nc1ccc([N+](=O)[O-])cc1 | 114 µg/mL and 321 µM | 8.8 | 0.68 |
| CCOC(=O)c1cnc2c(c(C)nn2C)c1Nc1ccc(Br)cc1 | 4.57 µg/mL and 11.7 µM | 8.39 | 1.82 |
| CCOC(=O)c1cnc2c(c(C)nn2C)c1Nc1ccc(OC)cc1 | 10.9 µg/mL and 32 µM | 8.07 | 0.94 |
| CCOC(=O)c1cnc2c(c(-c3ccccc3)nn2-c2ccccc2)c1Nc1ccc(O)cc1 | 0.34 µg/mL and 750 nM | – | 3.09 |
| CCOC(=O)c1cnc2c(c(C)nn2C)c1Nc1cccc(Cl)c1 | 4.79 µg/mL and 13.9 µM | 9.05 | 1.67 |
| CCOC(=O)c1cnc2c(c(C)nn2-c2ccccc2)c1Nc1ccc(O)c(CN(CC)CC)c1 | 0.18 µg/mL and 390 nM | – | 2.05 |
| CCOC(=O)c1cnc2c(c(C)nn2C)c1Nc1ccc(O)cc1 | 1.37 µg/mL and 4.2 µM | 9.98 | 1.14 |
| CCOC(=O)c1cnc2c(c(C)nn2C)c1Nc1cccc(OC)c1 | 7.45 µg/mL and 21.9 µM | 7.64 | 0.94 |
| CCOC(=O)c1cnc2c(c(-c3ccccc3)nn2-c2ccccc2)c1Nc1ccc(O)c(CN(CC)CC)c1 | 0.06 µg/mL and 120 nM | – | 3.45 |
| CCOC(=O)c1cnc2c(c(C)nn2C)c1Nc1cccc(C)c1 | 4.82 µg/mL and 14.9 µM | 7.06 | 2.27 |
| CCOC(=O)c1cnc2c(c(C)nn2-c2ccccc2)c1Nc1ccc(O)cc1 | 0.21 µg/mL and 550 nM | – | 1.69 |
| CCOC(=O)c1cnc2c(c(C)nn2C)c1Nc1ccc(C)cc1 | 10.6 µg/mL and 32.6 µM | 8.61 | 1.52 |
| N=C(N)c1ccc(OCCCCCOc2ccc(C(=N)N)cc2)cc1.O=S(=O)(O)CCO | 0.27 µg/mL and 460 nM | – | – |
